Test results taken from ChEMBL document CHEMBL1136312, “Nortropinyl-arylsulfonylureas as novel, reversible inhibitors of human steroid sulfatase” (Bioorg Med Chem Lett, 2003).

How the values were obtained:
Steryl-sulfatase [1] = target: T1, Steryl-sulfatase (Homo sapiens, UniProt P08842); experiment: Inhibitory constant against purified human Steroid sulfatase
T1 sequence (P08842 whole entry): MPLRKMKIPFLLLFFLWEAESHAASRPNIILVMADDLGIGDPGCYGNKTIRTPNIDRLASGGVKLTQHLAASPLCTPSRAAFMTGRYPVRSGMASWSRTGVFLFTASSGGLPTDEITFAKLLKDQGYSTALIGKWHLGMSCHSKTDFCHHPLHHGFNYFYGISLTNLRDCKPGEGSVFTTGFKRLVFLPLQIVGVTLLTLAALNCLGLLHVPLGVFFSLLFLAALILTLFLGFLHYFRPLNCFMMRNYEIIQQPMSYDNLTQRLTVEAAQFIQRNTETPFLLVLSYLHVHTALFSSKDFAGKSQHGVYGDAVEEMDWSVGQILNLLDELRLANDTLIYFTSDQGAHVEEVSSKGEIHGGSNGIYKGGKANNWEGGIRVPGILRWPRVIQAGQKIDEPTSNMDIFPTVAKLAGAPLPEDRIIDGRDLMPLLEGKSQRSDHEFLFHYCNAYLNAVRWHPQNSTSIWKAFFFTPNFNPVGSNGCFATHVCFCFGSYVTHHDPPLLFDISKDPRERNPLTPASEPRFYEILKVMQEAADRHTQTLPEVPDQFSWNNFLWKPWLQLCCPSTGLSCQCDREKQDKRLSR
Method in brief: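 Kinetic study with purified recombinant human STS and 4-MUS substrate in the discontinuous fluorimetric assay. Substrate turnover rates are measured at various inhibitor concentrations and replotted as Hanes diagrams. Kapp/Vapp ratios are plotted against inhibitor concentration, and Ki is read from the abscissa intercept. Pre-incubation and dextran-activated charcoal treatment were used to test reversibility.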

Steryl-sulfatase [2] = target: T1, Steryl-sulfatase; experiment: Inhibitory activity against purified human Steroid sulfatase
Method in brief: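 Homogeneous human STS, purified from recombinant CHO cells, cleaves 4-methylumbelliferyl sulfate (4-MUS). The reaction is followed in a discontinuous fluorimetric assay with and without inhibitor, using a 1 h incubation in the standard format. The IC50 is taken from the inhibition data.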

Steryl-sulfatase [3] = target: T1, Steryl-sulfatase; experiment: Inhibitory activity against Steroid sulfatase expressed in CHO cells; format: cell-based
Method in brief: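 Intact CHO cells over-expressing recombinant human STS are given 4-MUS as substrate, using the assay variant for reversible inhibitors. STS activity is measured in the presence of inhibitor, and the IC50 is derived.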

MCF7 = experiment: Growth stimulation of estrogen receptor positive MCF-7 human breast cancer cells with compound up to 10 uM; not estrogenic; format: functional, cell-based

Compound	Ki (Steryl-sulfatase [1]) [µM]	IC50 (Steryl-sulfatase [2]) [µM]	IC50 (Steryl-sulfatase [3]) [µM]	Activity (MCF7)
O=C(Cc1ccccc1)O[C@H]1C[C@H]2CC[C@@H](C1)N2C(=O)NS(=O)(=O)c1cc(C(F)(F)F)cc(C(F)(F)F)c1	0.076	0.084	1.89	
O=C(Cc1ccccc1)O[C@H]1C[C@H]2CC[C@@H](C1)N2C(=O)CS(=O)(=O)c1ccc(Cl)cc1		6.2	4.32	
Cc1ccc(S(=O)(=O)NC(=O)N2[C@@H]3CC[C@H]2C[C@@H](OC(=O)Cc2ccccc2)C3)cc1		16.6	37.1	
N#CC1(OC(=O)Cc2ccccc2)CCN(C(=O)NS(=O)(=O)c2ccc(Cl)cc2)CC1		13	24.5	
O=C(Cc1ccccc1)OC1CCN(C(=O)NS(=O)(=O)c2ccc(Cl)cc2)CC1		> 100	> 30	
C[C@]12CC[C@@H]3c4ccc(OS(N)(=O)=O)cc4CC[C@H]3[C@@H]1CCC2=O [EMATE]	0.67		0.03	
O=C(NN1[C@@H]2CC[C@H]1C[C@@H](OC(=O)Cc1ccccc1)C2)NS(=O)(=O)c1ccc(Cl)cc1	0.89		3.84	not estrogenic
O=C(Cc1ccccc1)O[C@H]1C[C@H]2CC[C@@H](C1)N2C(=O)NS(=O)(=O)c1ccc(Cl)cc1	2.4		6.72	
O=C(Cc1ccccc1)O[C@H]1C[C@H]2CC[C@@H](C1)N2C(=O)NS(=O)(=O)c1ccc(Br)cc1	1.85		6.15	
O=C(Cc1ccccc1)O[C@H]1C[C@H]2CC[C@@H](C1)N2C(=O)NS(=O)(=O)c1ccc(F)cc1		50	39.2	
O=C(Cc1ccccc1)O[C@H]1C[C@H]2CC[C@@H](C1)N2C(=O)NS(=O)(=O)c1ccc(C(F)(F)F)cc1	0.53		7.47	
O=C(Cc1ccccc1)O[C@H]1C[C@H]2CC[C@@H](C1)N2C(=O)NS(=O)(=O)c1ccccc1		> 100	> 30	
O=C(Cc1ccccc1)O[C@H]1C[C@H]2CC[C@@H](C1)N2C(=O)NC(=O)c1ccc(Cl)cc1	5.8		10.4	
